Series [1] in a line: Apparent passive permeability from apical to basolateral side in MDCK2-MDR1 cells at 3 uM after 90 mins by LC-MS/MS analysis. The format is ADME, cell-based, Canis lupus familiaris. The note with it: dog, MDCK-MDR1. In short, it runs like this:
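MDCKII-MDR1 monolayers, HBSS transport medium pH 7.4; compound 3 μM for 90 min, run with and without a P-gp inhibitor, n = 3. Quantified by LC-MS/MS as analyte/internal-standard peak-area ratio; monolayer integrity checked with Lucifer yellow. Papp given in nm/sec, A>B.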

The nature of series [2]: AUClast in mouse liver at 5 mg/kg, po measured up to 8 hrs post dose. It counts as ADME, organism-based. On the set-up: dose 5 mg/kg, time < 8 hr, route oral. In short, it runs like this: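 Mice dosed orally at 5 mg/kg in 0.5% (w/v) HPMC in water with 5% (v/v) DMSO; blood, liver and kidney concentrations followed to 8 h. AUC0–8h given in h·ng/mL; parameters reported as means.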

For orientation: Papp A→B means the apparent permeability from the apical to the basolateral side of a cell layer. The AUC(0-t) is the area under the concentration-time curve up to a stated or last time point. High values mean more exposure, low ones less exposure. Consider `N#Cc1c(-c2cccs2)nc(SCc2cccc(CC(=O)O)c2)[nH]c1=O`, for which the apparent permeability from apical to basolateral (Papp A→B) at 1.5 h, 3 µM in series [1] is 0.456 ×10⁻⁶ cm/s. In series [2], this compound displayed an AUC(0-t) at 8 h of 19200 ng·h/mL.

Values taken from ChEMBL document CHEMBL4024800, “α-Amino-β-carboxymuconate-ε-semialdehyde Decarboxylase (ACMSD) Inhibitors as Novel Modulators of De Novo Nicotinamide Adenine Dinucleotide (NAD+) Biosynthesis” (J Med Chem, 2018).
